Converted amounts (≈) assume the structure as drawn.
Key:
[1] = tested on: Mycobacterium tuberculosis; assay: Antimycobacterial activity against Mycobacterium tuberculosis H37Rv assessed as growth inhibition after 5 days by MTT assay; type: functional; settings: 120 h
Method in brief: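 MTB inoculum made from 20–30-day slant growth in Tween 80/0.2% BSA, adjusted to McFarland No. 1, then diluted in 7H9GC broth (Middlebrook 7H9, glycerol, Casitone, OADC). Final inoculum about 1.2 × 10^6 CFU/mL. Compounds taken from DMSO stock to final 0.4–25 in broth, with a DMSO control. Plates run 5 days at 37 °C, then tetrazolium (MTT)–Tween 80 added for a further 24 h at 37 °C. Read-out is MIC.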

[2] = Selectivity index, ratio of IC50 for mouse J774.1 cells to MIC for Mycobacterium tuberculosis H37Rv; type: functional
Method in brief: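 Cytotoxicity: J774.1 macrophages in DMEM with 4 mM L-glutamine and 10% heat-inactivated FCS, seeded at 5 × 10^4/well, attached 48 h at 37 °C, 5% CO2. Exposed 48 h to 12.5–400.0 µM compound or vehicle. MTT at 0.1 mg/mL final for 3 h, formazan dissolved in DMSO/glycine buffer pH 10.5, A560 read. IC50 by linear regression, divided by the MIC against the same MTB strain.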

[3] = Selectivity index, ratio of IC50 for mouse J774.1 cells to IC50 for amastigote stage of Trypanosoma cruzi Tulahuen C4; type: toxicity; settings: read-out: Ratio IC50
[4] = tested on: Trypanosoma cruzi; assay: Trypanosomicidal activity against amastigote stage of Trypanosoma cruzi Tulahuen C4 transfected with beta-D-galactosidase infected in african green monkey Vero cells assessed as growth inhibition incubated 5 days prior to beta-D-galactopyranoside addition measured after 4 to 5 hrs by colorimetric assay; type: functional, organism-based
Method in brief: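 VERO monolayer in phenol red-free RPMI 1640 with 10% FCS, infected with 5×10^4 LacZ-transfected Tulahuen C4 trypomastigotes/well, 24 h at 37 °C, 5% CO2. Compounds added for 5 days. CPRG substrate added, 4–5 h at 37 °C, A570. Actives (>50% inhibition) retested in duplicate at 10.0–0.16; IC50 by logarithmic regression versus untreated control.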

[5] = tested on: Trypanosoma cruzi; assay: Trypanosomicidal activity against axenic epimastigote stage of Trypanosoma cruzi Tulahuen 2 assessed as growth inhibition; type: functional, organism-based
Method in brief: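 Tulahuen 2 epimastigotes grown axenically at 28 °C in BHI-tryptose with 5% FCS, harvested late log phase, 3×10^6/mL in 24-well plates. Compound added from DMSO stock (≤1% DMSO). Growth as A590 at day 0 and day 5; % inhibition from blank-corrected absorbances; ID50 = concentration halving absorbance relative to untreated controls.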

[6] = Cytotoxicity against mouse J774.1 cells assessed as cell viability after 48 hrs by MTT assay; type: cell-based; settings: J774.1, 48 h
Method in brief: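 J774.1 macrophages in DMEM with 4 mM L-glutamine and 10% heat-inactivated FCS, 5×10^4 cells/well, attached 48 h at 37 °C, 5% CO2. Exposed 48 h to compounds (12.5–400.0 µM) or vehicle. MTT 0.1 mg/mL final, 3 h at 37 °C; formazan dissolved in DMSO/glycine buffer pH 10.5, A560. IC50 by linear regression versus solvent control.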

[7] = tested on: Leishmania amazonensis; assay: Leishmanicidal activity against axenic amastigote stage of Leishmania amazonensis MHOM/BR/76/LTB-012 assessed as growth inhibition after 72 hrs by MTT assay; type: functional, organism-based; settings: MHOM/BR/76/LTB-012, 72 h
Method in brief: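 L. amazonensis axenic amastigotes (MHOM/BR/76/LTB-012), weekly passages in MAA/20 at 32 °C, 5% CO2. Seeded in 96-well plates; compounds in DMSO at 100 to 1 final, 72 h. MTT added for 4 h, stopped with 50% isopropanol–10% SDS, 30 min agitation at room temperature, A570. Triplicate; % inhibition versus control, IC50 from several concentrations.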

[8] = Selectivity index, ratio of IC50 for mouse J774.1 cells to IC50 for axenic amastigote stage of Leishmania amazonensis MHOM/BR/76/LTB-012; type: toxicity; settings: read-out: Ratio IC50

SMILES	MIC [1] [µM]	Selectivity Index [2]	selectivity ratio [3]	IC50 [4] [µM]	IC50 [5] [µM]	IC50 [6] [µM]	IC50 [7] [µM]	selectivity ratio [8]
Cc1c(C(=O)N/N=C/c2ccc([N+](=O)[O-])o2)no[n+]1[O-]	44.5 (≈ 12.5 µg/mL)	1.5	< 2	> 35.6	50.1	68	–	–
NNC(=O)c1cnn(-c2ccccc2)c1	–	–	–	> 49.5	–	–	–	–
O=C(N/N=C/c1ccc2nonc2c1)c1cccnc1	> 93.6	<2	< 5.5	> 37.5	> 150	209	–	–
Cc1c(C(=O)NN)no[n+]1[O-]	–	–	–	> 62.3	> 50	–	–	–
Cc1c(C(=O)N/N=C/c2ccccc2)no[n+]1[O-]	> 102	–	–	> 40.7	151	> 400	–	–
Cc1[nH]cnc1C(=O)N/N=C/c1c(-c2ccccc2)no[n+]1[O-]	> 80.1	–	–	> 32.1	> 150	> 400	–	–
NNC(=O)c1cccnc1 [NICOTINIC ACID HYDRAZIDE]	–	–	–	> 73	> 150	–	–	–
Cc1c(C(=O)N/N=C/c2ccc(C(F)(F)F)cc2)no[n+]1[O-]	> 79.6	–	–	> 31.9	> 150	> 400	–	–
NNC(=O)c1ccc2c(c1)OCO2	–	–	–	> 55.6	> 150	–	–	–
Cc1c(C(=O)N/N=C/c2ccc(N(C)C)cc2)no[n+]1[O-]	> 86.5	<1.5	< 3	> 34.6	> 150	129	–	–
Cc1nc2ccccn2c1C(=O)N/N=C/c1ccc2no[n+]([O-])c2c1	77.2 (≈ 26 µg/mL)	1.8	< 4	> 30.9	> 150	141	–	–
Cc1nc2ccccn2c1C(=O)N/N=C/c1no[n+]([O-])c1C	> 83.3	–	–	> 33.3	> 150	> 400	12.6	> 32
Cc1c(C(=O)N/N=C/c2ccc([N+](=O)[O-])s2)no[n+]1[O-]	42.1 (≈ 12.5 µg/mL)	>10	–	> 33.7	50	> 400	–	–
COc1cc(/C=N/NC(=O)c2no[n+]([O-])c2C)cc(OC)c1OC	> 74.4	–	–	–	–	> 300	–	–
Cc1c(C(=O)N/N=C/c2ccc(C(=O)O)cc2)no[n+]1[O-]	> 86.2	–	–	> 34.5	> 150	> 300	–	–
O=C(N/N=C/c1c(-c2ccccc2)no[n+]1[O-])c1cnn(-c2ccccc2)c1	> 66.8	<0.6	–	> 26.7	> 150	41.7	–	–
Cc1c(/C=N/NC(=O)c2cnn(-c3ccccc3)c2)no[n+]1[O-]	> 80.1	<4	–	> 32.1	> 150	295	–	–
Cc1c(C(=O)N/N=C/c2ccc(Br)cc2)no[n+]1[O-]	> 74	<2	< 5	> 29.6	> 150	162	–	–

SMILES	MIC [1] [µM]	Selectivity Index [2]	selectivity ratio [3]	IC50 [4] [µM]	IC50 [5] [µM]	IC50 [6] [µM]	IC50 [7] [µM]	selectivity ratio [8]
Cc1c(C(=O)N/N=C/c2c(-c3ccccc3)no[n+]2[O-])no[n+]1[O-]	> 75.8	–	–	> 30.3	25.1	> 400	–	–
Cc1[nH]cnc1C(=O)N/N=C/c1no[n+]([O-])c1C	> 100	–	–	> 40	> 150	> 400	–	–
Cc1c(/C=N/NC(=O)c2no[n+]([O-])c2C)no[n+]1[O-]	> 93.6	–	–	> 37.5	81.3	> 400	–	–
Cc1c(C(=O)N/N=C/c2ccccc2O)no[n+]1[O-]	> 95.4	<3	< 6	> 38.7	39.8	246	–	–
COC(=O)c1no[n+]([O-])c1C	–	–	–	> 62.3	> 50	–	–	–
O=C(N/N=C/c1ccc2nonc2c1)c1ccncc1	> 93.6	–	–	> 37.5	> 150	> 400	–	–
Cc1c(C(=O)N/N=C/c2ccco2)no[n+]1[O-]	> 106	–	–	> 42.4	> 150	> 400	–	–
Cc1c(C(=O)N/N=C/c2ccc3no[n+]([O-])c3c2)no[n+]1[O-]	82.2 (≈ 25 µg/mL)	>5	–	> 32.9	> 150	> 400	–	–
Cc1c(C(=O)N/N=C/c2ccccn2)no[n+]1[O-]	> 101	–	–	> 40.5	> 150	> 400	–	–
CC(=O)Nc1ccc(/C=N/NC(=O)c2no[n+]([O-])c2C)cc1	> 82.5	<3	–	> 33	> 150	235	–	–
Cc1c(C(=O)N/N=C/c2ccc3c(c2)OCO3)no[n+]1[O-]	> 86.2	–	–	> 34.5	> 150	> 400	–	–
COc1ccc(/C=N/NC(=O)c2no[n+]([O-])c2C)cc1O	> 85.6	–	–	–	–	> 400	8.3	> 48
COc1ccc(/C=N/NC(=O)c2no[n+]([O-])c2C)cc1OC	> 81.6	–	–	–	–	> 400	–	–
NNC(=O)c1ccncc1 [ISONIAZID]	0.4 (≈ 0.0549 µg/mL)	>1000	–	–	> 150	> 400	–	–
Cc1nc2ccccn2c1C(=O)NN	–	–	–	> 52.6	> 150	–	29.8	> 13
Cc1c(/C=N/NC(=O)c2cccnc2)no[n+]1[O-]	> 101	–	–	> 40.5	> 150	> 400	–	–
O=C(N/N=C/c1c(-c2ccccc2)no[n+]1[O-])c1cccnc1	40.5 (≈ 12.5 µg/mL)	5	< 6	> 32.4	58.9	195	–	–

— ChEMBL document CHEMBL2331334, “Hybrid furoxanyl N-acylhydrazone derivatives as hits for the development of neglected diseases drug candidates” (Eur J Med Chem, 2013)
